Assay results reported in ChEMBL document CHEMBL1275396 (J Med Chem, 2010).

How the values were obtained:
[1] = target: T1, Neuronal acetylcholine receptor; alpha3/beta4 (Rattus norvegicus, UniProt P04757+P12392); assay: Displacement of [3H]epibatidine from rat alpha3beta4 nAChR expressed in […] cells after 3 hrs; type: cell-based
[2] = target: Neuronal acetylcholine receptor; alpha4/beta2 (Rattus norvegicus, UniProt P09483+P12390); assay: Displacement of [3H]epibatidine from rat alpha4beta2 nAChR expressed in […] cells after 3 hrs; type: cell-based
[3] = target: T1, Neuronal acetylcholine receptor; alpha3/beta4; assay: Partial agonist activity at rat alpha3beta4 nAChR expressed in […] cells assessed as increase of calcium influx by FLIPR assay; type: functional, cell-based
How it was run: (§1)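 For functional assays, KXα3β4R2 cells (DMEM, 10% FBS, geneticin, 37°C, 7.5% CO2) were seeded into collagen-coated 96-well plates at about 50,000 cells/well. They grew to a confluent monolayer in 24 to 30 h before testing.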

[4] = target: Neuronal acetylcholine receptor; alpha3/beta4 (Rattus norvegicus) (UniProt P04757+P12392); assay: Partial agonist activity at rat alpha3beta4 nAChR expressed in […] cells assessed as increase of calcium influx by FLIPR assay relative to control; type: functional, cell-based; how it was run: as §1
Rattus norvegicus [5] = organism: Rattus norvegicus; assay: Selectivity ratio of Ki for rat alpha3beta4 nAChR to Ki for rat alpha4beta2 nAChR
How it was run: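 KXα3β4R2 or KXα4β2R2 cells grown in DMEM with 10% FBS and 0.4 mg/mL geneticin at 37°C under 7.5% CO2. Cells were scraped, homogenised in Tris buffer and spun at 20,000 x g to give membranes. […] Ki was obtained from IC50 by Cheng-Prusoff.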

Rattus norvegicus [6] = organism: Rattus norvegicus; assay: Selectivity ratio of Ki for rat alpha3beta4 nAChR to Ki for alpha7 nAChR in rat brain membranes; type: cell membranes

Chain of Neuronal acetylcholine receptor; alpha4/beta2 (P09483 whole entry): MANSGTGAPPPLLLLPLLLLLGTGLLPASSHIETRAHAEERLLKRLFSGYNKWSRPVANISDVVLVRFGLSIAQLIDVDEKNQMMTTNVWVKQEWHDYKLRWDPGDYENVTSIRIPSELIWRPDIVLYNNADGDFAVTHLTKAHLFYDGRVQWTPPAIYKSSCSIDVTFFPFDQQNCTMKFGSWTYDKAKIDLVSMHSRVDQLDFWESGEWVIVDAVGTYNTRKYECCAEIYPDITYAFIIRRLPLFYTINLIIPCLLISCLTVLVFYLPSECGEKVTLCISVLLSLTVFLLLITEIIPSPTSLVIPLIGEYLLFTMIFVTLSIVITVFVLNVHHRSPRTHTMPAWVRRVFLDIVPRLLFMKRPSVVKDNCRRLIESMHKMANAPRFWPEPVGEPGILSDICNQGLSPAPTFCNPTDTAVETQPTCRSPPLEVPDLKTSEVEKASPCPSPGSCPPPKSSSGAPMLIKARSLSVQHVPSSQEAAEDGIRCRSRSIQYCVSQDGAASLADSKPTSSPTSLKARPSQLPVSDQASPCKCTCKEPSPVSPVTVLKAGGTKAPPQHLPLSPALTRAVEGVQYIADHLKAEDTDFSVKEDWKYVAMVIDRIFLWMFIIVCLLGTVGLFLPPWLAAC
Chain of Neuronal acetylcholine receptor; alpha4/beta2 (P12390 whole entry): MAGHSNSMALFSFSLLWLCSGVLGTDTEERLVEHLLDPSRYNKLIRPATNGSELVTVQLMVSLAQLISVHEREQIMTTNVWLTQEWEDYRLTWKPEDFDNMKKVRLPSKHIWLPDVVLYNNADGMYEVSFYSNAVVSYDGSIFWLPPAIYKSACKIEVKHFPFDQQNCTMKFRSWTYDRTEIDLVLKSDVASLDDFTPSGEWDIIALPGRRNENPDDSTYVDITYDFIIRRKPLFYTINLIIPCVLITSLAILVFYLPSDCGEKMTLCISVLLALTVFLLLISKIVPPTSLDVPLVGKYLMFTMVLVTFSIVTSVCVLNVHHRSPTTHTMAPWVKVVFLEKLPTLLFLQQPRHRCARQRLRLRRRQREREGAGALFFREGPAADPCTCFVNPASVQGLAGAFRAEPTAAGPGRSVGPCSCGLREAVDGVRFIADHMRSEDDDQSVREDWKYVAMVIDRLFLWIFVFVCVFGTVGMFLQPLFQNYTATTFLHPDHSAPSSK
T1 sequence (P04757 whole entry): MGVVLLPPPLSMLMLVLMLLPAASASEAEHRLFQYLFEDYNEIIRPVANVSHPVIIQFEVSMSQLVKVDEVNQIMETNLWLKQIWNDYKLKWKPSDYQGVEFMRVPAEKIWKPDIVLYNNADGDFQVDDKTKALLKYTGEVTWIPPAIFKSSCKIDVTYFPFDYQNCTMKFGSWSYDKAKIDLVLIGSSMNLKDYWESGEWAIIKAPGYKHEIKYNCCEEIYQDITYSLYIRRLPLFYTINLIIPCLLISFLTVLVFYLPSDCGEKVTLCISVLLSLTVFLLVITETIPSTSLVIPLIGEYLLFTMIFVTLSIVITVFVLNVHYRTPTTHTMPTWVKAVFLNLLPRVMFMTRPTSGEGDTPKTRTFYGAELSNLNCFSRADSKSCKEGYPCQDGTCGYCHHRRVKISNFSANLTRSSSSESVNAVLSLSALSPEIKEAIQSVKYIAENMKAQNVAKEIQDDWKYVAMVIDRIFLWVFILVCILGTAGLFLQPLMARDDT
T1 sequence (P12392 whole entry): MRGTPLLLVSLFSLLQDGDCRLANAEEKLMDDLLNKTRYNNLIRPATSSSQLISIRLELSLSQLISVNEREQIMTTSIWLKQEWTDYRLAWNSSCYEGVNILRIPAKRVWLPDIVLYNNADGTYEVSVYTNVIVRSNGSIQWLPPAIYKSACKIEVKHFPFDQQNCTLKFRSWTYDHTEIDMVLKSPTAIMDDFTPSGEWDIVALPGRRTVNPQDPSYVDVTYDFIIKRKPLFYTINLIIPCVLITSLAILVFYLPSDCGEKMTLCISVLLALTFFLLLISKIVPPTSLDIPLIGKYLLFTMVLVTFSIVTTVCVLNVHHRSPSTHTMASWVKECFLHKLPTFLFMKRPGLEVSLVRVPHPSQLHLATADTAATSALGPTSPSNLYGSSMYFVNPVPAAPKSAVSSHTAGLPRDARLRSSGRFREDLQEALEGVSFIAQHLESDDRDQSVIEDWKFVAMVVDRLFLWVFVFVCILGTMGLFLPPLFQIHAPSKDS

| SMILES | Ki [1] | Ki [2] | also measured |
| --- | --- | --- | --- |
| O=C1Cc2ccccc2N1C1CC2CC(C1)N(Cc1ccccc1)C2 (stereo not given) | 1.84 µM | > 10 µM | – |
| CN1C2CCCC1CC(N1C(=O)Cc3ccccc31)C2 (stereo not given) | – | > 100 µM | – |
| O=C1Cc2ccccc2N1C1CC2CCCC(C1)N2 (stereo not given) | – | > 100 µM | – |
| CN1C2C=C(c3cccnc3)CC1CCC2 (stereo not given) | – | 0.0104 µM | EC50 [3]: 4.8 µM; Emax [4]: 44% |
| CN1CC2CC1CC(N1C(=O)Cc3ccccc31)C2 (stereo not given) | > 10 µM | > 10 µM | – |
| CCC(C)(C)C1CCC(N2CCC(C3C(=O)Nc4ccccc43)CC2)CC1 (stereo not given) | > 10 µM | > 10 µM | – |
| C1=C(c2cccnc2)CC2CCC1CN2Cc1ccccc1 (stereo not given) | – | – | EC50 [3]: 2 µM; Emax [4]: 72%; Ratio Ki (Rattus norvegicus [5]): 100; Ratio Ki (Rattus norvegicus [6]): 200 |
| CC(c1ccc(C2CCCCC2)cc1)N1CCC(N2C(=O)Cc3ccccc32)CC1 (stereo not given) | > 10 µM | > 10 µM | – |
| CN1C2CCC1CC(N1C(=O)Cc3ccccc31)C2 (stereo not given) | – | > 100 µM | – |
| CC1CN(Cc2ccccc2)CCC1N1C(=O)Cc2ccccc21 (stereo not given) | > 10 µM | > 10 µM | – |
